Results as given in ChEMBL document CHEMBL1137014, “Structure-activity study of new inhibitors of human betaine-homocysteine S-methyltransferase” (J Med Chem, 2009).

What was measured:
[1] = target: T1, Betaine--homocysteine S-methyltransferase 1 (Homo sapiens, UniProt Q93088); experiment: Inhibition of human recombinant BHMT expressed in Escherichia coli using 2 mM betaine and 1 mM DL-homocysteine as substrate
T1 sequence (Q93088 whole entry): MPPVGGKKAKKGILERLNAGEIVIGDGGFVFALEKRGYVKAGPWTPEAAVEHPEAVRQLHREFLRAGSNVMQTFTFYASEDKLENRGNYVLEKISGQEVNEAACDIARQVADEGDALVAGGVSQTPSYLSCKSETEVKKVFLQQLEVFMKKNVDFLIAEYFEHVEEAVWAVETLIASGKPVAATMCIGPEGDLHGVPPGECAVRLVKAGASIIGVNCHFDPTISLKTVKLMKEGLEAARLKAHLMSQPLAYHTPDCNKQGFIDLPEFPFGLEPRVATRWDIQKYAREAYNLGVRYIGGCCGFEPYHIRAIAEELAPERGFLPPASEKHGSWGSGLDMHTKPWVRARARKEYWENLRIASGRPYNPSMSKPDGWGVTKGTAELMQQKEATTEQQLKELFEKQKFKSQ
How it was run: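 Same radiometric Dowex assay as for percent inhibition (0.2 μM enzyme, pH 7.5 K-phosphate, 37 °C, 30 min), but with 1 mM DL-homocysteine and 2 mM 14C-betaine. Ten inhibitor concentrations in duplicate per curve, IC50 by nonlinear regression. Three independent experiments, mean ± SEM.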

[2] = target: T1, Betaine--homocysteine S-methyltransferase 1; experiment: Binding affinity to human recombinant BHMT expressed in Escherichia coli by isothermal titration calorimetry
How it was run: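 ITC at 25 °C in 50 mM HEPES/NaOH, ACES/NaOH or Tris/HCl, pH 7.5, with 5 mM β-mercaptoethanol, no substrates present. 9 μL aliquots of 50 μM ligand injected into 5.1 μM protein (monomer, quantified by amino acid analysis after dialysis) until saturation. Heats corrected for dilution using buffer-only injections and fitted to the integrated heats.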

[3] = target: T2, Betaine--homocysteine S-methyltransferase 1 (Homo sapiens) (UniProt Q93088); experiment: Inhibition of human recombinant BHMT expressed in Escherichia coli at 20 uM using 0.25 mM betaine and 0.1 mM DL-homocysteine as substrate
T2 sequence (whole entry): T1 sequence (Q93088 whole entry)
How it was run: (§1)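 Radiometric assay with 0.2 μM enzyme, preincubated with inhibitor, then 100 μM DL-homocysteine (fresh from thiolactone) and 250 μM [methyl-14C]betaine. Run in 50 mM K-phosphate pH 7.5 with 10 mM β-mercaptoethanol, 37 °C, 30 min; stopped on ice. […] Enzyme-free blanks subtracted; triplicates; activity expressed relative to no-inhibitor control.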

[4] = target: T2, Betaine--homocysteine S-methyltransferase 1 (Homo sapiens); experiment: Inhibition of human recombinant BHMT expressed in Escherichia coli at 1 uM using 0.25 mM betaine and 0.1 mM DL-homocysteine as substrate; how it was run: as §1

| SMILES | IC50 [1] [µM] | Kd [2] [µM] | inhibition [3] [%] | inhibition [4] [%] |
| --- | --- | --- | --- | --- |
| NC(CC[Se]CCCCC(=O)O)C(=O)O (racemic) | 0.649 |  | 100 | 94.3 |
| NC(CCSCSCCC(=O)O)C(=O)O (racemic) | 3.26 |  | 97.6 | 26.3 |
| CN(CCCSCCC(N)C(=O)O)CC(=O)O (racemic) |  |  | 79 | 22.4 |
| C[N+](C)(CCCSCCC(N)C(=O)O)CC(=O)[O-] (racemic) |  |  | 3.3 | 0 |
| C[N+](C)(CCSCCC(N)C(=O)O)CC(=O)[O-] (racemic) |  |  | 23.8 | 5.1 |
| C[N+](C)(CSCCC(N)C(=O)O)CC(=O)[O-] (racemic) |  |  | 0 | 0 |
| NC(CCCCCCCC(=O)O)C(=O)O (racemic) |  |  | 2.11 |  |
| NC(CCCSCCCC(=O)O)C(=O)O (racemic) |  |  | 5.4 |  |
| NC(CCOCCCCC(=O)O)C(=O)O (racemic) |  |  | 9.8 |  |
| NC(CCSCCNCCC(=O)O)C(=O)O (racemic) |  |  | 0 |  |
| NC(CCSSCCCC(=O)O)C(=O)O (racemic) |  |  | 19.1 |  |

More lines, now with the values ahead:

| IC50 [1] [µM] | Kd [2] [µM] | inhibition [3] [%] | inhibition [4] [%] | SMILES |
| --- | --- | --- | --- | --- |
| 0.701 |  |  |  | CC(C)(CCSCC[C@@H](N)C(=O)O)CC(=O)O |
| 0.064 | 0.051 |  |  | CC(C)(CCSCC[C@H](N)C(=O)O)CC(=O)O |
|  |  | 15.5 |  | C[C@@H](NCCSCCC(N)C(=O)O)C(=O)O (mixture of isomers) |
|  |  | 19.8 |  | C[C@H](NCCSCCC(N)C(=O)O)C(=O)O (mixture of isomers) |
| 0.084 |  | 100 | 98.1 | CC(C)(CCSCCC(N)C(=O)O)CC(=O)O (racemic) |
| 0.139 |  | 100 | 97.8 | C[C@@H](CCSCC[C@@H](N)C(=O)O)CC(=O)O (racemic) |
| 2.5 |  | 98.5 | 58.9 | CN(CCSCCC(N)C(=O)O)CC(=O)O (racemic) |
|  |  | 37.1 |  | NC(CCSCCNCC(=O)O)C(=O)O (racemic) |
